# Source: PubChem (several laboratories)
# This is a sample that favours compounds with a hit; in the whole collection about 4.6% have one here.
# RAM network inh: inhibitors of the yeast RAM network, primary screen, dse1pr::URA3 reporter, 5-FOA selection. 190,000 tested, 1.8% active. inhibition, % at 50 µM. S. cerevisiae dse1pr::URA3 reporter, 5-FOA growth OD615, 2 d; analog-sensitive cbk1-as2 kinase mutant strain;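 active = inhibition above a set limit, 3 SD over mean compound inhibition, cut at about 8.4% in these data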;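 also: 0% = DMSO-only wells with no growth and 100% = 10 µM 1-NA-PP1 full growth; inhibition rescues growth on 5-FOA so higher OD means more RAM inhibition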
# WT yeast gro inh: growth inhibition of WT strain, primary screen, mitochondrial fusion inhibitor project, WT and mutant strains, chemical genetic; mitochondrial fusion phenotypic screen; inhibition, % at 10 µM; 190,000 tested, 2.1% active; AID 1362, 2008; in the data active = inhibition above about 58%; tested in S. cerevisiae
# Arbovirus inh: antivirals against arbovirus infection, primary screen, cell-based, full library, 10K replicate subset; arbovirus infection cell-based antiviral screen; inhibition, % at 10 µM; 200,000 tested, 0.37% active; AID 1251, 2008; in the data active = inhibition above about 30%
# NCF1 inh: p47phox/p22phox peptide binding inhibitors, primary screen, biochemical, uHTS, NADPH oxidase regulatory subunit | AID 1274, 2008 | inhibition, % at 24.7 µM | fluorescence polarization, 2 h | 220,000 tested, 0.53% active | Neutrophil cytosol factor 1 (Homo sapiens), P14598;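 active = inhibition above about 30%, limit read from the data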;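 also: 0% = p47phox with labelled peptide and 100% = labelled peptide alone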
# Target sequence (P14598 whole entry, looked up): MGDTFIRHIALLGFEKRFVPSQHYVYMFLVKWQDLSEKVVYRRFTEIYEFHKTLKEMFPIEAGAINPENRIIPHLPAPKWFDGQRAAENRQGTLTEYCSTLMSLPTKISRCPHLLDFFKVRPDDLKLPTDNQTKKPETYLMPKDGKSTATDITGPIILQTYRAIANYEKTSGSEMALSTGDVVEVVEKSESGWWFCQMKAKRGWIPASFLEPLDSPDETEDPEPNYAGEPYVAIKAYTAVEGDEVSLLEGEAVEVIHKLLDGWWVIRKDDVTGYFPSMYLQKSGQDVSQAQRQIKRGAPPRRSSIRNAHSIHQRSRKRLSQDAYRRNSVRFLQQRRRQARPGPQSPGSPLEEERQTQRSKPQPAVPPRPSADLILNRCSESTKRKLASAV
# Calb biofilm kill: clotrimazole potentiators killing C. albicans biofilm, primary screen, 4-compound mixtures | C. albicans biofilm persisters + clotrimazole, fluorescence viability; primary screen in compound mixtures of four per well | inhibition, % at 7.6 µM | 120,000 tested, 0.02% active;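 active = inhibition above 30.3% in the primary screen of four-compound pools, then above 30% when the compound was retested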;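 also: compounds exposed to preformed 24 h biofilms for 48 h; 0% = untreated biofilm control and 100% = clotrimazole plus chlorhexidine kill blank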
#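 Incubation: 24 h biofilm formation, then 48 h compound exposure, 37 °C | Material: C. albicans biofilms | Buffer or medium: RPMI/MOPS medium, pH 7.0 | Measured by: 2-h Alamar Blue fluorescence, 535/590 nm excitation/emission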
# Hck Nef HTS: inhibitors of Nef-activated human Hck kinase, primary screen, biochemical, Z-Lyte FRET, 384-well, Hck-YEEI. Tyrosine-protein kinase HCK (Homo sapiens), P08631. Recombinant Hck-YEEI plus Nef, Z-Lyte FRET kinase assay. inhibition, % at 20 µM. 220,000 tested, 0.68% active;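 active = Hck-Nef kinase inhibition above about 50%, limit read from the data; inactive = inhibition below that limit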;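 also: 0% = DMSO with Hck plus Nef and 100% = Hck alone without Nef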
# RAM efflux-def: 5-FOA growth of efflux-deficient control yeast, dose response, counter-screen for RAM network inhibitor project, S. cerevisiae, OD615; 1,200 tested, under 10 active; max inhibition, %; shares compounds with RAM network inh; S. cerevisiae efflux-deficient reporter strain, 5-FOA growth OD615, 2 days; call rule not given here;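 also: plate controls were vehicle for no effect and reference inhibitor for full effect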
# * marks the source's active call; other numbers are inactive results; / = no result given.
SMILES,RAM network inh,WT yeast gro inh,Arbovirus inh,NCF1 inh,Calb biofilm kill,Hck Nef HTS,RAM efflux-def
CC(C)(C)C(=O)c1cn(Cc2ccccc2)c2ccccc12,0,27,8,3,20,4,/
O=c1c2ccc(Cl)cc2[nH]c(=S)n1-c1cccnc1,16*,1,-5,-8,20,20,2
CN1C2CCC1CC(=NO)C2,0,-1,-2,1,15,14,/
CC1CCC(C(C)C)C(OC(=O)COC(=O)c2ccccc2N)C1 (stereo not drawn),5,60*,5,-4,9,3,/
CC/C(=C\C=C\[C@@H]1C=C[C@@H]2CCC[C@H]2[C@@H]1C(=O)c1ccc[nH]1)[C@@H]1O[C@@H]([C@@H](C)C(=O)O)CC[C@@H]1C,2,81*,-12,-13,2,0,/
O=[N+]([O-])c1cccc2c([As](=O)(O)O)cccc12,/,/,/,-1,17,-5,/
N=C(N)c1c(O)n(C2CCCCC2)c(=O)n(C2CCCCC2)c1=O,1,96*,-22,-11,/,11,/
Cc1ccccc1-n1c(O)c(C=Nc2ccc(N(C)C)cc2)c(=O)[nH]c1=O,3,-5,2,-25,/,-2,/
C[N+](C)(C)Cc1ccccc1,0,13,-6,0,16,0,/
Clc1ccc2c(c1)C(c1ccccc1Cl)=NCc1nnc(N3CCN(CCOc4ccccc4)CC3)n1-2,1,60*,-32,-3,15,3,/
Cc1ccc(CN2C(=O)NC(=O)C3(Cc4c(nc5ccccn5c4=O)N4CCCCCC43)C2=O)cc1 (stereo not drawn),4,31,-10,-18,/,0,/
O=C(CCCC1=NS(=O)(=O)c2ccccc2N1)N1CCC2(CC1)OCCO2,3,12,5,-11,/,0,/
COc1ccc(C)cc1NC(=O)c1c(C)nn(Cc2ccccc2)c1Cl,13*,25,4,-5,13,0,3
O=[N+]([O-])c1ccc(N2CCNCC2)cc1NCC1CCCO1 (stereo not drawn),2,4,-2,-43,/,6,/
CN1C2CCC1/C(=C/c1ccccn1)C(=O)/C2=C\c1ccccn1,2,81*,-36,4,7,8,/
O=C1NC(=O)N(c2ccccc2)C(=O)/C1=C\c1ccc([N+](=O)[O-])o1,/,/,/,-92,23,55*,/
CC(C)n1c(=O)c(C=Nc2ccc(S(N)(=O)=O)cc2)c(O)n(Cc2ccco2)c1=O,2,-12,11,-34,6,10,/
Cc1ccc2c(c1Cl)NC(C(=O)O)C1CC(Sc3ccccc3[N+](=O)[O-])C(Cl)C21 (stereo not drawn),/,/,/,3,15,44,/
CN(C[C@H](Cc1ccccc1)N(C[C@H](Cc1ccccc1)N(CCC(C)(C)C)N=O)N=O)N=O,13*,14,3,-10,22,-7,3
Cc1cc(/C=C2/C(=O)NC(=O)N(Cc3ccco3)C2=O)c(C)n1-c1ccccc1O,/,/,/,-64,14,11,/
CC1(C)OC(c2ccccc2)=C/C(=C/C=C2C(=O)NC(=S)NC2=O)O1,18*,-11,10,-249,5,-94,6
O=C(COc1ccccc1)c1cn(Cc2ccccc2)c2ccccc12,12*,-2,-5,-169,20,2,5
O=C(c1ccco1)c1cn(Cc2ccccc2Cl)c2ccccc12,18*,41,7,-10,/,0,4
O=c1oc2ccccc2c(O)c1[C@H]1c2ccc(O)cc2Oc2c1c(=O)oc1ccccc21,/,/,/,-30,12,-18,/
N#CC(C#N)=Cc1ccc(N2CCCC2)cc1,1,4,-1,-213,18,-3,/
SMILES,RAM network inh,WT yeast gro inh,Arbovirus inh,NCF1 inh,Calb biofilm kill,Hck Nef HTS,RAM efflux-def
c1ccc(C2=NP(N3CCOCC3)(N3CCOCC3)=NC(N3CCOCC3)=N2)cc1,1,-2,7,5,/,5,/
CCCN1C2CCCC1CC(NC(C)=O)C2 (stereo not drawn),1,4,10,3,/,-1,/
CCOc1ccc(Br)c(C2(O)CC(C)N(C)CC2C)c1 (stereo not drawn),0,-7,-9,-9,/,4,/
CC(C)c1ccc(-n2c(O)c(/C=N/NC(=O)c3ccncc3)c(=O)[nH]c2=O)cc1,0,10,10,-29,18,7,/
COc1cccc(C(=O)C2CCCN(Cc3cccc4c3OCO4)C2)c1 (stereo not drawn),1,15,-1,-7,11,15,/
CN1/C(=C\C=C2C(=O)NC(=S)NC2=O)C(C)(C)c2ccccc21,11*,15,-1,-232,7,16,5
CC(C)Oc1cccc(NC(=O)c2cccn(Cc3ccc4c(c3)OC(F)(F)O4)c2=O)c1,13*,15,-6,-14,/,1,1
Cn1c(O)c(C(=Nc2ccccc2)SCc2ccc(Cl)cc2)c(=O)n(C)c1=O,/,/,/,-11,14,28,/
CCc1ccc(-n2c(O)c(/C=N/NC(=O)c3ccncc3)c(=O)[nH]c2=O)cc1,11*,-12,-2,-7,15,8,/
C#CCN(C)[C@H](C)Cc1ccccc1,/,-1,0,-4,/,/,/
COP(=O)(OC)C(O)C(Cl)(Cl)Cl (stereo not drawn),1,-4,6,-3,2,-9,/
CCOC(=O)Cc1csc(NC(=O)c2c(O)c3ccccc3n(CCC(C)C)c2=O)n1,12*,-6,16,-10,18,19,3
Cc1ccc(-c2nc3ccccc3c(=O)n2-c2nccs2)cc1,4,-2,-3,-4,/,-1,/
O=P(Nc1cccc(Cl)c1)(Oc1ccccc1)Oc1ccccc1,5,79*,-24,-7,7,-7,/
CCOC(=O)CN1C(=O)C2(C(C#N)=C(N)Oc3ccccc32)C(C(=O)OC)=C1C (stereo not drawn),1,26,4,-17,/,-7,/
C=CCn1c(O)c(C(C)=NCc2cc(OC)cc(OC)c2)c(=O)[nH]c1=O,0,14,7,-9,/,-2,/
CC(C)CCN(N=O)[C@@H](Cc1ccccc1)CN(N=O)[C@@H](Cc1ccccc1)CN(C)N=O,20*,5,8,-7,22,-8,8
COc1cccc(NP(=O)(Oc2ccccc2Cl)Oc2ccccc2Cl)c1,13*,40,-45,-11,8,2,2
CCOc1cccc(=NC2CCCCC2)c2c(C)n(C)c(C)c12,/,/,/,-8,15,18,/
Cc1ccc(C)c(NC(=S)NCCc2cnc[nH]2)c1,/,/,/,-11,13,11,/
